The record followed here is ChEMBL document CHEMBL4706600, “Synthesis, molecular modeling, in vivo study and anticancer activity against prostate cancer of (+) (S)-naproxen derivatives” (Eur J Med Chem, 2020).

Active and inactive are the calls of the source. The rule behind the calls is not given here.

One data set has as its system PC-3. Kind of data set: Cytotoxicity against human PC-3 cells assessed as reduction in cell viability by […]. Type of data set: functional, cell-based. Summed up:
(§1)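 Growth of PC-3, DU-145 and LNCaP prostate cancer lines read by MTS tetrazolium proliferation assay. Cisplatin served as the positive reference standard.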

A further data set deals with DU-145. Nature of the data set: Cytotoxicity against human DU-145 cells assessed as reduction in cell viability by […]. Type of data set: functional, cell-based. Put shortly: as §1
Data set [1] concerns LNCaP. Kind of data set: Cytotoxicity against human LNCaP cells assessed as reduction in cell viability by […]. Type of data set: functional, cell-based. Summed up:
as §1

Data set [2] deals with Methionine aminopeptidase 2 (Homo sapiens) (UniProt P50579). Nature of the data set: Inhibition of MetAP2 in human LNCaP cells assessed as reduction in AKT phosphorylation at 5 to 20 uM incubated upto 120 mins by Western blot analysis. To be noted: dose 5-20 µM, time min <=120. Type of data set: cell-based. Put shortly:
(§2)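 LNCaP cells (1×10^6 per well, n = 3) plated in phenol-red-free RPMI-1640 with 1% FBS for 24 h, then exposed at 5 and 20 µM for 0, 15, 60 and 120 min. Lysates were assayed for total protein, and phosphorylated AKT, ERK, p38 and JNK were detected by Western blot.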
Target sequence in this assay (P50579 2-478 limits assumed): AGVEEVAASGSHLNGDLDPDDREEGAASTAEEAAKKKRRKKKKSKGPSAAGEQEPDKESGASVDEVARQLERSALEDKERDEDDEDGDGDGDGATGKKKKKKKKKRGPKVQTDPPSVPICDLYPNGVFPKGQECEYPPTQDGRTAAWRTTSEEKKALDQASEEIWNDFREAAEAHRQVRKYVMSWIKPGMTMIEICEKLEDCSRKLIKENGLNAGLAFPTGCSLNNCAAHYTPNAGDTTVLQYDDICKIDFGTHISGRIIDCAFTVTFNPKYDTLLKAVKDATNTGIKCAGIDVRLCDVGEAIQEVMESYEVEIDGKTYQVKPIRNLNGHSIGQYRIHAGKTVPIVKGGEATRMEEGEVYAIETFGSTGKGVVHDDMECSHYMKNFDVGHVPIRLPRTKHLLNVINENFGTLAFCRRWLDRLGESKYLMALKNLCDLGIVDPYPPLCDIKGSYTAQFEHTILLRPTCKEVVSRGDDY
In general terms: Immunoblotting shows a protein as a band on a membrane.

For data set [3] the target is unchanged. Nature of the data set: Inhibition of MetAP2 in human LNCaP cells assessed as reduction in ERK/MAPK phosphorylation at 5 to 20 uM incubated upto 120 mins by Western blot analysis. Type of data set: cell-based. To be noted: dose 5-20 µM, time min <=120. Summed up:
as §2
Target sequence in this assay (P50579 2-478 limits assumed): as above

For data set [4] the target is unchanged. Nature of the data set: Inhibition of MetAP2 in human LNCaP cells assessed as reduction in P28/MAPK phosphorylation at 5 to 20 uM incubated upto 120 mins by Western blot analysis. Type of data set: cell-based. To be noted: dose 5-20 µM. Put shortly:
as §2
Target sequence in this assay (P50579 2-478 limits assumed): as above

The target is the same in data set [5]. Kind of data set: Inhibition of MetAP2 in human LNCaP cells assessed as reduction in JNK/MAPK phosphorylation at 5 to 20 uM incubated upto 120 mins by Western blot analysis. To be noted: dose 5-20 µM, time min <=120. Type of data set: cell-based. Put shortly: as §2
Target sequence in this assay (P50579 2-478 limits assumed): as above
Data set [6] has as its system LNCaP. Nature of the data set: Induction of apoptosis in human LNCAP cells assessed as up regulation of Bax expression upto 20 uM measured after 6 hrs by Rt-PCR. Type of data set: functional, cell-based. The note with it: dose microM <=20, time 6.0 hrs, TDE = time-dependent effect.
Data set [7] relates to LNCaP. Nature of the data set: Induction of apoptosis in human LNCAP cells assessed as up regulation of Caspase 3 expression upto 20 uM measured after 6 hrs by Rt-PCR. To be noted: dose microM <=20, time 6.0 hrs, TDE = time-dependent effect. Type of data set: functional, cell-based.
Data set [8] has as its system LNCaP. Nature of the data set: Induction of apoptosis in human LNCAP cells assessed as up regulation of Caspase 9 expression upto 20 uM measured after 6 hrs by Rt-PCR. Type of data set: functional, cell-based. The note with it: dose microM <=20, time 6.0 hrs, TDE = time-dependent effect.
Data set [9] has as its system LNCaP. Kind of data set: Induction of apoptosis in human LNCAP cells assessed as down regulation of Bcl-2 expression upto 20 uM measured after 6 hrs by Rt-PCR. Type of data set: functional, cell-based. To be noted: dose microM <=20, time 6.0 hrs.
Data set [10] in a line: Toxicity in mouse assessed as effect on alkaline phosphatase level measured after 3 days by blood analyser(reference value: 144.50+/- 83.5 u/l). The note with it: 72 h, time 3 day. Type of data set: tissue-based.
A short description of data set [11]: Toxicity in mouse assessed as effect on alanine transaminase level measured after 3 days by blood analyser(reference value: 679.50+/- 71.5 u/l). Type of data set: tissue-based. To be noted: 72 h, time 3 day.
Data set [12] in a line: Toxicity in mouse assessed as effect on total bilirubin level measured after 3 days by blood analyser(reference value: 0.27+/- 0.05 mg/dl). The note with it: 72 h, time 3 day. Type of data set: tissue-based.
Data set [13] is described as follows: Toxicity in mouse assessed as effect on blood urea nitrogen level measured after 3 days by blood analyser(reference value: 27+/- 2.6 mg/dl). To be noted: in vivo, 72 h, time 3 day.
A short description of data set [14]: Toxicity in mouse assessed as effect on phosphate level measured after 3 days by blood analyser(reference value: 10.07+/- 1.06 mg/dl). Type of data set: tissue-based. To be noted: 72 h, time 3 day.
A short description of data set [15]: Toxicity in mouse assessed as effect on keratin level measured after 3 days by blood analyser(reference value: 0.2+/- 0.07 mg/dl). Type of data set: tissue-based. The note with it: 72 h, time 3 day.
The nature of data set [16]: Toxicity in mouse assessed as effect on glucose level measured after 3 days by blood analyser(reference value: 192+/- 33 mg/dl). Type of data set: tissue-based. To be noted: 72 h, time 3 day.
Data set [17] can be described thus: Toxicity in mouse assessed as effect on sodium level measured after 3 days by blood analyser(reference value: 148.33+/-1.89 mmol/l). Type of data set: tissue-based. The note with it: 72 h, time 3 day.
A short description of data set [18]: Toxicity in mouse assessed as effect on potassium level measured after 3 days by blood analyser(reference value: 10.7+/-2.2 mmol/l). Type of data set: tissue-based. To be noted: 72 h, time 3 day.
The nature of data set [19]: Toxicity in mouse assessed as effect on total protein level measured after 3 days by blood analyser(reference value: 5.7+/-0.4 g/dl). Type of data set: tissue-based. To be noted: 72 h, time 3 day.
Data set [20] can be described thus: Toxicity in mouse assessed as effect on globulin level measured after 3 days by blood analyser(reference value: 3.17+/-0.31 g/dl). Type of data set: tissue-based. To be noted: 72 h, time 3 day.
Data set [21] deals with LNCaP. Nature of the data set: Antitumor activity against human LNCaP cells xenografted in mouse assessed as decrease in ROI of cancer tissue at 0.27 mg measured after 15 days by IVIS image analysis. Type of data set: functional. To be noted: time 15 day. Summed up: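 LNCaP cells (5×10^6–6×10^6 cells/100 µL) injected subcutaneously into male nude mice; treatment given over 15 days, with controls receiving saline intraperitoneally every 4 days. Cancerous tissue visualized by in vivo imaging (IVIS).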

Data set [22] has as its target Methionine aminopeptidase 2 (Homo sapiens) (UniProt P50579). Kind of data set: Inhibition of MetAP2 (unknown origin) incubated measured at 12.5 to 200 uM for 30 mins by spectrophotometric analysis. The note with it: dose 12.5-200 µM.
Target sequence in this assay (P50579 whole entry, looked up): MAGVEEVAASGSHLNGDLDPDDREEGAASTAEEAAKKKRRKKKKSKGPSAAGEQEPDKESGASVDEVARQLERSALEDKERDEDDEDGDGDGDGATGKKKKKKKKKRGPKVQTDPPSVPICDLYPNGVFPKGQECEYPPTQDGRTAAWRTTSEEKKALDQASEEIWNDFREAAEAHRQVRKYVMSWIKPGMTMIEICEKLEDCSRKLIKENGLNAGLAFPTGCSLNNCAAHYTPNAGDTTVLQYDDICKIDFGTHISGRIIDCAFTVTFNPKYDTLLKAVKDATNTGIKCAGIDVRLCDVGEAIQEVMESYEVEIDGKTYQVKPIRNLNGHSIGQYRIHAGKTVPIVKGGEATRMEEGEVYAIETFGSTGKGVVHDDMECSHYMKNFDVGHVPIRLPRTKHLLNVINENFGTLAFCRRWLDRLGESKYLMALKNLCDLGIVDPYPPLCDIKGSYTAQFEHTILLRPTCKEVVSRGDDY
Data set [23] in a line: Toxicity in mouse assessed as effect on albumin level measured after 15 days by blood analyser(reference value: 2.6+/- 0.36 g/dl). To be noted: 360 h.

The IC50 is the point on the concentration scale where inhibition reaches its midpoint.

Regarding `COc1ccc2cc([C@H](C)c3nnc(SCc4ccc(Cl)cc4)n3-c3ccc(Cl)cc3)ccc2c1`, the IC50 in the data set on PC-3 was determined as 5.8 µM; in the data set on DU-145 it was 109 µM; in the data set on LNCaP [1], 110 µM.
In the case of `COc1ccc2cc([C@H](C)c3nnc(SCc4c(C)cc(C)cc4C)n3-c3cccc(Cl)c3)ccc2c1`, the IC50 is 16.3 µM in the data set with PC-3, 93.3 µM in the data set on DU-145 and above 400 µM in the data set on LNCaP [1].
`COc1ccc2cc([C@H](C)c3nnc(SCc4c(Cl)cccc4Cl)n3-c3ccc(Cl)cc3)ccc2c1`: the IC50 in the data set on PC-3 is 34.7 µM; in the data set on DU-145, 36.1 µM; with LNCaP [1], above 400 µM.
The corresponding values for `COc1ccc(CSc2nnc([C@@H](C)c3ccc4cc(OC)ccc4c3)n2-c2ccc(Cl)cc2)cc1` are above 400 µM, 72.6 µM and above 400 µM.
The corresponding values for `COc1ccc2cc([C@H](C)c3nnc(SCc4ccc(C)cc4)n3-c3ccc(F)cc3)ccc2c1` are 229 µM, 44.3 µM and above 400 µM.
The corresponding values for `COc1ccc2cc([C@H](C)c3nnc(SCc4ccc(F)cc4)n3-c3ccc(Cl)cc3)ccc2c1` are 10.8 µM, 33.6 µM and 33.9 µM.
In the case of `COc1ccc2cc([C@H](C)C(=O)NNC(=S)Nc3ccc(C(F)(F)F)cc3)ccc2c1`, the results for the IC50 in the data set on PC-3, with DU-145 and with LNCaP [1] were 64.3 µM, 62.2 µM and 92.8 µM, respectively.
As for `COc1ccc(CSc2nnc([C@@H](C)c3ccc4cc(OC)ccc4c3)n2-c2ccc(F)cc2)cc1`, the 50% inhibitory concentration (IC50) with PC-3 was above 400 µM; in the data set with DU-145, above 400 µM; with LNCaP [1], 22.8 µM. Also, the inhibition result in data set [2] was “inactive”; in data set [3], “inactive”; in [4] (time min <=120, in the assay text read “P38/MAPK” for “P28/MAPK”), “inactive”; in [5] it was “inactive”.
Consider `COc1ccc2cc([C@H](C)c3nnc(SCc4c(Cl)cccc4Cl)n3-c3ccc(F)cc3)ccc2c1`, for which the IC50 in the data set on PC-3 is 216 µM; with DU-145, 12.2 µM; in the data set with LNCaP [1], 12.2 µM.
As to `COc1cccc(CSc2nnc([C@@H](C)c3ccc4cc(OC)ccc4c3)n2-c2ccc(F)cc2)c1`, the IC50 is 211 µM in the data set with PC-3, 19.2 µM in the data set with DU-145 and 14.5 µM with LNCaP [1].
The corresponding values for `COc1cccc(CSc2nnc([C@@H](C)c3ccc4cc(OC)ccc4c3)n2-c2ccc(Cl)cc2)c1` are 138 µM, above 400 µM and 162 µM.
The corresponding values for `COc1ccc2cc([C@H](C)c3nnc(SCc4ccc(C)cc4)n3-c3ccc(Cl)cc3)ccc2c1` are 8.4 µM, 18.8 µM and 52.2 µM.
Taken in the same sequence, the figures for `COc1ccc2cc([C@H](C)c3nnc(SCc4ccc(Cl)cc4)n3-c3ccc(F)cc3)ccc2c1` were above 400 µM, 57.4 µM and above 400 µM.
Take `COc1ccc2cc([C@H](C)c3nnc(SCc4c(C)cc(C)cc4C)n3-c3ccc(F)cc3)ccc2c1`: the IC50 was 43.3 µM with PC-3, 10.2 µM in the data set with DU-145 and 2.21 µM with LNCaP [1]. In addition, the Activity result in the data set with LNCaP [6] is “Tde”; in the data set on LNCaP [7], “Tde”; with LNCaP [8] it was “Tde”; in data set [10] it was 58 U/L; in data set [11], 64.5 U/L; in data set [12], 0.3 mg/dL. In addition, the Activity in data set [13] is 21.5 mg/dL; in [14], 7.15 mg/dL; in data set [15] it was 0.25 mg/dL; in data set [16], 154 mg/dL; in data set [17], 137.5 mmol/L; in data set [18] it was 5.6 mmol/L. The Activity was 5.3 g/dL in data set [19], 3.6 g/dL in data set [20] and 1.25 g/dL in data set [23]. In the data set with LNCaP [9], the result was Active. For the same compound, the inhibition result in [2], in data set [3], in data set [4] (time min <=120), in data set [5] and in data set [22] was “Active” each time. Further, the “inhibition (INH)” value with LNCaP [21] came to 55%.
`COc1ccc2cc([C@H](C)c3nnc(SCc4c(Cl)cccc4Cl)n3-c3cccc(Cl)c3)ccc2c1`: the IC50 in the data set with PC-3 is 165 µM; in the data set on DU-145, above 400 µM; with LNCaP [1] it was 73.7 µM.
For `COc1ccc2cc([C@H](C)c3nnc(SCc4ccc(F)cc4)n3-c3ccc(F)cc3)ccc2c1`, the IC50 was above 400 µM in the data set on PC-3, 60.2 µM with DU-145 and 104 µM in the data set on LNCaP [1].
Taken in the same sequence, the figures for `COc1ccc2cc([C@H](C)c3nnc(SCc4ccccc4)n3-c3ccc(Cl)cc3)ccc2c1` were 14.2 µM, 35.8 µM and 50.4 µM.
